{"data": "Published values of several laboratories", "blaNDM-1": "Metallo-beta-lactamase type 2 (blaNDM-1, Klebsiella pneumoniae, UniProt C7C422)", "HTR2C": "5-hydroxytryptamine receptor 2C (HTR2C, Homo sapiens, UniProt P28335)", "HLA class I histocompatibility antigen, B alpha chain": "HLA class I histocompatibility antigen, B alpha chain (Homo sapiens, UniProt P01889)", "note": "Protocols differ between the studies behind these lines."}
{"Compound": "O=C(O)C1CSC(C(=O)O)N1 (stereo not shown)", "target": "blaNDM-1", "observed": "enzyme activity", "mode": "inhibitor", "technique": "fluorescence", "IC50": "55 µM"}
{"Compound": "C[C@H](NC(=O)[C@@H](CCC(=O)O)NC(=O)CN1CCN(CC(=O)O)CCN(CC(=O)O)CCN(CC(=O)O)CC1)C(=O)N[C@@H](Cc1ccc(O)cc1)C(=O)NCC(=O)N[C@@H](Cc1c[nH]c2ccccc12)C(=O)N[C@H](C(=O)N[C@@H](CC(=O)O)C(=O)N[C@@H](Cc1cccc2ccccc12)C(N)=O)c1ccccc1", "target": "Gastrin/cholecystokinin type B receptor (CCKBR, Homo sapiens, UniProt P32239)", "observed": "ligand displacement", "technique": "radioligand", "IC50": "0.184 µM"}
{"Compound": "Ic1ccccc1CN[C@@H]1C2CCN(CC2)[C@@H]1C(c1ccccc1)c1ccccc1 (racemic)", "target": "Substance-P receptor (TACR1, Homo sapiens, UniProt P25103)", "observed": "ligand displacement", "technique": "radioligand", "IC50": "0.00262 µM"}
{"Compound": "COCCn1c2nc(=O)n(-c3ccccc3)c(=O)c-2nc2ccccc21", "target": "mRNA cap guanine-N(7) methyltransferase (RNMT, Homo sapiens, UniProt O43148)", "observed": "enzyme activity", "mode": "inhibitor", "IC50": "35.5 µM"}
{"Compound": "O=C(O)c1cccc(C(=O)O)n1", "target": "blaNDM-1", "observed": "enzyme activity", "mode": "inhibitor", "technique": "fluorescence", "IC50": "4.26 µM"}
{"Compound": "CSCC[C@H](NC(=O)[C@H](CCC(N)=O)NC(=O)[C@H](C)NC(=O)[C@H](CO)NC(=O)[C@@H](N)CO)C(=O)N[C@@H](CC(N)=O)C(=O)N[C@@H](CC(C)C)C(=O)N[C@@H](CC(N)=O)C(=O)N[C@H](C(=O)N[C@@H](Cc1ccccc1)C(=O)N[C@@H](CC(C)C)C(=O)N[C@@H](CC(N)=O)C(=O)O)[C@@H](C)O", "target": "1-deoxy-D-xylulose-5-phosphate synthase (dxs, Deinococcus radiodurans, UniProt Q9RUB5)", "observed": "enzyme activity", "mode": "inhibitor", "technique": "absorbance", "pH": "pH 7.6", "setting": "with preincubation", "IC50": "49 µM"}
{"Compound": "Cc1c2ccncc2c(C)c2c1[nH]c1ccccc12", "target": "blaNDM-1", "observed": "enzyme activity", "mode": "inhibitor", "IC50": "> 30 µM"}
{"Compound": "CCCCCCCCCCCCCCC(Br)C(=O)O (stereo not shown)", "target": "Palmitoyltransferase ZDHHC20 (ZDHHC20, Homo sapiens, UniProt Q5W0Z9)", "observed": "enzyme activity", "mode": "inhibitor", "IC50": "5.33 µM"}
{"Compound": "CCCCCNC(=N)N/N=C/c1c[nH]c2ccc(OC)cc12", "target": "HTR2C", "observed": "ligand displacement", "technique": "radioligand", "IC50": "0.197 µM"}
{"Compound": "CC(C)[C@H](NC(=O)[C@@H](NC(=O)[C@H](CCC(=O)O)NC(=O)[C@@H](NC(=O)[C@H](Cc1ccccc1)NC(=O)[C@H](C)NC(=O)[C@H](CO)NC(=O)[C@@H](NC(=O)[C@@H](N)CO)[C@@H](C)O)C(C)C)[C@@H](C)O)C(=O)O", "target": "HLA class I histocompatibility antigen, B alpha chain", "observed": "ligand displacement", "technique": "radioligand", "IC50": "8.86 µM"}
{"Compound": "CN(Cc1ccccc1)C(=O)Oc1nsnc1N1CCCCC1", "target": "Fatty-acid amide hydrolase 1 (FAAH, Homo sapiens, UniProt O00519)", "observed": "enzyme activity", "mode": "inhibitor", "setting": "cell membranes", "IC50": "0.0631 µM"}
{"Compound": "O=C(Cc1ccccc1)N[C@H](C(=O)O)[C@@H]1N=C(C(=O)O)C(CSC(C(=O)O)c2ccccc2)CS1 (stereo partly shown)", "target": "blaNDM-1", "observed": "enzyme activity", "mode": "inhibitor", "technique": "absorbance", "IC50": "> 100 µM"}
{"Compound": "Fc1ccc(CC(c2ccccc2)N2CCCC2)cc1 (stereo not shown)", "target": "Sigma intracellular receptor 2 (Tmem97, Rattus norvegicus, UniProt Q5U3Y7)", "observed": "ligand displacement", "technique": "radioligand", "IC50": "> 10 µM"}
{"Compound": "CC[C@H](C)[C@H](NC(=O)[C@H](CCCNC(=N)N)NC(=O)[C@H](CC(C)C)NC(=O)[C@@H](N)Cc1ccccc1)C(=O)N[C@@H](CCCNC(=N)N)C(=O)N1CCC[C@H]1C(=O)N[C@@H](CCCCN)C(=O)O", "target": "B2 bradykinin receptor (BDKRB2, Homo sapiens, UniProt P30411)", "observed": "ligand displacement", "technique": "radioligand", "IC50": "0.14 µM"}
{"Compound": "CN1CCN(CC/C=C2/c3ccccc3Sc3ccc(S(=O)(=O)N(C)C)cc32)CC1", "target": "HTR2C", "observed": "ligand displacement", "technique": "radioligand", "IC50": "2.8 µM"}
{"Compound": "CC[C@H](C)[C@H](NC(=O)[C@H](CCCNC(=N)N)NC(=O)[C@@H]1CCCN1C(=O)[C@H](C)N)C(=O)N[C@H](C(=O)N[C@@H](Cc1ccccc1)C(=O)NCC(=O)NCC(=O)N1CCC[C@H]1C(=O)O)[C@@H](C)O", "target": "HLA class I histocompatibility antigen, B alpha chain", "observed": "ligand displacement", "technique": "radioligand", "IC50": "0.059 µM"}
{"Compound": "C[C@H](N)[C@H](O)c1cccc(O)c1", "target": "5-hydroxytryptamine receptor 2B (HTR2B, Homo sapiens, UniProt P41595)", "observed": "ligand displacement", "technique": "radioligand", "IC50": "7.38 µM"}
{"Compound": "CC[C@H](C)[C@H](NC(=O)[C@H](CC(C)C)NC(=O)CN)C(=O)N[C@H](C(=O)N[C@@H](CC(C)C)C(=O)N[C@@H](CO)C(=O)N[C@@H](Cc1ccc(O)cc1)C(=O)N[C@@H](Cc1c[nH]cn1)C(=O)N[C@@H](CC(C)C)C(=O)O)[C@@H](C)O", "target": "HLA class I histocompatibility antigen, B alpha chain", "observed": "ligand displacement", "technique": "radioligand", "IC50": "14.3 µM"}
{"Compound": "CC(C)C[C@H](NC(=O)[C@H](Cc1ccccc1)NC(=O)c1cnccn1)B(O)O", "target": "Complement C1r subcomponent (Homo sapiens, UniProt P00736)", "observed": "enzyme activity", "mode": "inhibitor", "IC50": "> 33 µM"}
{"Compound": "CC[C@H](C)[C@H](NC(=O)[C@@H](NC(=O)[C@@H](NC(=O)[C@H](CC(N)=O)NC(=O)[C@@H](NC(=O)[C@H](CO)NC(=O)[C@H](CC(N)=O)NC(=O)[C@H](CC(C)C)NC(=O)[C@@H](N)Cc1ccc(O)cc1)[C@@H](C)O)C(C)C)[C@@H](C)O)C(=O)O", "target": "HLA class I histocompatibility antigen, B alpha chain", "observed": "ligand displacement", "technique": "radioligand", "IC50": "7.93 µM"}
{"Compound": "c1ccc(CN(CCN(Cc2ccccn2)Cc2ccccn2)Cc2ccccn2)nc1", "target": "blaNDM-1", "observed": "enzyme activity", "mode": "inhibitor", "technique": "fluorescence", "IC50": "0.644 µM"}
{"Compound": "COc1ncccc1-c1cnn2ccc(N3CCN(C(=O)OC(C)C)CC3)nc12", "target": "BMP-2-inducible protein kinase (BMP2K, Homo sapiens, UniProt Q9NSY1)", "observed": "enzyme activity", "mode": "inhibitor", "IC50": "0.014 µM"}
